Where “and” joins values, the source holds several entries; their conditions need not be identical. Identical values can stand only once.
System: Fibroblast
Experiment: Multiplex assay against human fibroblast
Format: toxicity, cell-based
Method in brief: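 Values for tubulin, mitochondrial-mass and membrane-permeability phenotypes are per cents of cells with healthy nuclei. These cells were identified by CellPathfinder machine-learning gating of live cells that had been stained at seeding with Hoechst33342, BioTracker Green Microtubule Cytoskeleton Dye, MitoTracker Red and Annexin V Alexa Fluor 680 and imaged on a CQ1 microscope at 37°C and 5% CO2 after compound addition. The gating first set Hoechst high-intensity objects apart from normal cells, then split normal cells into healthy, pyknosed or fragmented nuclei, and pyknosed cells into mitotic or apoptotic.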

[1] = 12 h, 1 µM, compound concentration 1 uM
[2] = 12 h, 10 µM, compound concentration 10 uM
[3] = 24 h, 1 µM, compound concentration 1 uM
[4] = 24 h, 10 µM, compound concentration 10 uM
[5] = 48 h, 1 µM, compound concentration 1 uM
[6] = 48 h, 10 µM, compound concentration 10 uM

Q: What does the source list for CN1[C@@H](CC(=O)c2ccccc2)CCC[C@H]1C[C@H](O)c1ccccc1.Cl [LOBELINE HYDROCHLORIDE]?
A: Population Apoptotic (%) [1]: 11.11% and 18.52%; Population Fragmented Nuclei (%) [1]: 12.29% and 4.19%; Population Healthy Nuclei (%) [1]: 57.54% and 81.68%; Population Hoechst High Intensity Objects (%) [1]: 0%; Population Membrane Permeable-Phenotype (%) [1]: 3.88% and 3.21%; Population Mitochondria Different-Phenotype (%) [1]: 13.59% and 7.05%; Population Mitotic Cells (%) [1]: 88.89% and 81.48%; Population Normal (%) [1]: 100%; Population Pyknosed Nuclei (%) [1]: 30.17% and 14.14%; Population Tubulin-Different-Phenotype (%) [1]: 15.53% and 14.1%; Total Cell Count [1]: 179 and 191; Population Apoptotic (%) [2]: 16.36% and 11.43%; Population Fragmented Nuclei (%) [2]: 9.48% and 12.07%; Population Healthy Nuclei (%) [2]: 64.45% and 72.84%; Population Hoechst High Intensity Objects (%) [2]: 0%; Population Membrane Permeable-Phenotype (%) [2]: 8.09% and 4.73%; Population Mitochondria Different-Phenotype (%) [2]: 25% and 14.79%; Population Mitotic Cells (%) [2]: 83.64% and 88.57%; Population Normal (%) [2]: 100%; Population Pyknosed Nuclei (%) [2]: 26.07% and 15.09%; Population Tubulin-Different-Phenotype (%) [2]: 35.29% and 43.2%; Total Cell Count [2]: 211 and 232; Population Fragmented Nuclei (%) [3]: 8.95% and 0.5%; Population Healthy Nuclei (%) [3]: 64.21% and 85.07%; Population Hoechst High Intensity Objects (%) [3]: 0%; Population Membrane Permeable-Phenotype (%) [3]: 3.28% and 3.51%; Population Mitochondria Different-Phenotype (%) [3]: 11.48% and 7.02%; Population Mitotic Cells (%) [3]: 96.08% and 82.76%; Population Normal (%) [3]: 100%; Population Pyknosed Nuclei (%) [3]: 26.84% and 14.43%; Population Tubulin-Different-Phenotype (%) [3]: 28.69% and 18.13%; Total Cell Count [3]: 190 and 201; Population Fragmented Nuclei (%) [4]: 9.69% and 11.42%; Population Healthy Nuclei (%) [4]: 75.77% and 77.95%; Population Hoechst High Intensity Objects (%) [4]: 0%; Population Membrane Permeable-Phenotype (%) [4]: 2.33% and 2.02%; Population Mitochondria Different-Phenotype (%) [4]: 22.09% and 12.12%; Population Mitotic Cells (%) [4]: 93.94% and 66.67%; Population Normal (%) [4]: 100%; Population Pyknosed Nuclei (%) [4]: 14.54% and 10.63%; Population Tubulin-Different-Phenotype (%) [4]: 43.02% and 41.41%; Total Cell Count [4]: 227 and 254; Population Apoptotic (%) [5]: 23.08% and 23.53%; Population Fragmented Nuclei (%) [5]: 9.22% and 3.83%; Population Healthy Nuclei (%) [5]: 84.47% and 88.04%; Population Hoechst High Intensity Objects (%) [5]: 0%; Population Membrane Permeable-Phenotype (%) [5]: 1.15% and 1.63%; Population Mitochondria Different-Phenotype (%) [5]: 8.62% and 3.26%; Population Mitotic Cells (%) [5]: 76.92% and 76.47%; Population Normal (%) [5]: 100%; Population Pyknosed Nuclei (%) [5]: 6.31% and 8.13%; Population Tubulin-Different-Phenotype (%) [5]: 9.2% and 7.07%; Total Cell Count [5]: 206 and 209; Population Apoptotic (%) [6]: 30.77% and 35.71%; Population Fragmented Nuclei (%) [6]: 10.79% and 10.97%; Population Healthy Nuclei (%) [6]: 83.82% and 83.12%; Population Hoechst High Intensity Objects (%) [6]: 0%; Population Membrane Permeable-Phenotype (%) [6]: 1.98% and 6.09%; Population Mitochondria Different-Phenotype (%) [6]: 11.39% and 5.58%; Population Mitotic Cells (%) [6]: 69.23% and 64.29%; Population Normal (%) [6]: 100%; Population Pyknosed Nuclei (%) [6]: 5.39% and 5.91%; Population Tubulin-Different-Phenotype (%) [6]: 12.38% and 25.89%; Total Cell Count [6]: 241 and 237

Q: How did the “Population Apoptotic (%)” value [1] turn out when Cc1cc(=O)n(C)c2cc(N3C(=O)CC[C@H](NS(=O)(=O)CC(C)C)[C@H]3c3ccc(Cl)cc3)ccc12 was run?
A: 31% and 38%

Q: And the “Population Fragmented Nuclei (%)” value [1]?
A: 16% and 20%

Q: And the “Population Healthy Nuclei (%)” value [1]?
A: 56% and 38%

Q: And the “Population Hoechst High Intensity Objects (%)” value [1]?
A: 2% and 10%

Q: And the “Population Membrane Permeable-Phenotype (%)” value [1]?
A: 0% and 8%

Q: What about the “Population Mitochondria Different-Phenotype (%)” value [1] of the same molecule?
A: 4%

Q: What about the “Population Mitotic Cells (%)” value [1] of the same molecule?
A: 68% and 62%

Q: What about the “Population Normal (%)” value [1] of the same molecule?
A: 97% and 89%

Q: And the “Population Pyknosed Nuclei (%)” value [1]?
A: 26% and 40%

Q: What about the “Population Tubulin-Different-Phenotype (%)” value [1] of the same molecule?
A: 34% and 61%

Q: And the “Total Cell Count” value [1]?
A: 135 and 137

Q: And the “Population Apoptotic (%)” value [2]?
A: 41% and 18%

Q: And the “Population Fragmented Nuclei (%)” value [2]?
A: 11% and 26%

Q: What about the “Population Healthy Nuclei (%)” value [2] of the same molecule?
A: 40% and 31%

Q: And the “Population Hoechst High Intensity Objects (%)” value [2]?
A: 3% and 11%

Q: And the “Population Membrane Permeable-Phenotype (%)” value [2]?
A: 1% and 8%

Q: And the “Population Mitochondria Different-Phenotype (%)” value [2]?
A: 8%

Q: And the “Population Mitotic Cells (%)” value [2]?
A: 58% and 82%

Q: What about the “Population Normal (%)” value [2] of the same molecule?
A: 96% and 88%

Q: What about the “Population Pyknosed Nuclei (%)” value [2] of the same molecule?
A: 48% and 42%

Q: What about the “Population Tubulin-Different-Phenotype (%)” value [2] of the same molecule?
A: 86% and 94%

Q: And the “Total Cell Count” value [2]?
A: 149 and 133

Q: And the “Population Apoptotic (%)” value [3]?
A: 34% and 50%

Q: And the “Population Fragmented Nuclei (%)” value [3]?
A: 18% and 26%

Q: And the “Population Healthy Nuclei (%)” value [3]?
A: 62% and 44%

Q: And the “Population Hoechst High Intensity Objects (%)” value [3]?
A: 2% and 10%

Q: And the “Population Mitochondria Different-Phenotype (%)” value [3]?
A: 4% and 5%

Q: What about the “Population Mitotic Cells (%)” value [3] of the same molecule?
A: 65% and 50%

Q: And the “Population Normal (%)” value [3]?
A: 97% and 89%

Q: What about the “Population Pyknosed Nuclei (%)” value [3] of the same molecule?
A: 18% and 29%

Q: And the “Population Tubulin-Different-Phenotype (%)” value [3]?
A: 24% and 70%

Q: And the “Total Cell Count” value [3]?
A: 140 and 128

Q: And the “Population Apoptotic (%)” value [4]?
A: 43% and 42%

Q: And the “Population Fragmented Nuclei (%)” value [4]?
A: 14% and 28%

Q: What about the “Population Healthy Nuclei (%)” value [4] of the same molecule?
A: 46% and 26%

Q: And the “Population Hoechst High Intensity Objects (%)” value [4]?
A: 10% and 8%

Q: And the “Population Membrane Permeable-Phenotype (%)” value [4]?
A: 0% and 17%

Q: And the “Population Mitochondria Different-Phenotype (%)” value [4]?
A: 19% and 8%

Q: And the “Population Mitotic Cells (%)” value [4]?
A: 56% and 57%

Q: What about the “Population Normal (%)” value [4] of the same molecule?
A: 90% and 91%

Q: What about the “Population Pyknosed Nuclei (%)” value [4] of the same molecule?
A: 39% and 45%

Q: What about the “Population Tubulin-Different-Phenotype (%)” value [4] of the same molecule?
A: 88% and 85%

Q: What about the “Total Cell Count” value [4] of the same molecule?
A: 150 and 143

Q: What about the “Population Apoptotic (%)” value [5] of the same molecule?
A: 48% and 46%

Q: And the “Population Fragmented Nuclei (%)” value [5]?
A: 27% and 35%

Q: And the “Population Healthy Nuclei (%)” value [5]?
A: 54%

Q: What about the “Population Hoechst High Intensity Objects (%)” value [5] of the same molecule?
A: 2% and 7%

Q: What about the “Population Membrane Permeable-Phenotype (%)” value [5] of the same molecule?
A: 1% and 8%

Q: What about the “Population Mitochondria Different-Phenotype (%)” value [5] of the same molecule?
A: 2% and 8%

Q: What about the “Population Mitotic Cells (%)” value [5] of the same molecule?
A: 52% and 53%

Q: And the “Population Normal (%)” value [5]?
A: 97% and 92%

Q: What about the “Population Pyknosed Nuclei (%)” value [5] of the same molecule?
A: 18% and 9%

Q: What about the “Population Tubulin-Different-Phenotype (%)” value [5] of the same molecule?
A: 27% and 73%

Q: What about the “Total Cell Count” value [5] of the same molecule?
A: 141 and 142

Q: What about the “Population Apoptotic (%)” value [6] of the same molecule?
A: 61% and 54%

Q: What about the “Population Fragmented Nuclei (%)” value [6] of the same molecule?
A: 23% and 34%

Q: What about the “Population Healthy Nuclei (%)” value [6] of the same molecule?
A: 38% and 37%

Q: And the “Population Hoechst High Intensity Objects (%)” value [6]?
A: 15% and 10%

Q: And the “Population Membrane Permeable-Phenotype (%)” value [6]?
A: 0% and 25%

Q: And the “Population Mitochondria Different-Phenotype (%)” value [6]?
A: 24% and 8%

Q: What about the “Population Mitotic Cells (%)” value [6] of the same molecule?
A: 38% and 45%

Q: And the “Population Normal (%)” value [6]?
A: 84% and 89%

Q: And the “Population Pyknosed Nuclei (%)” value [6]?
A: 37% and 27%

Q: And the “Population Tubulin-Different-Phenotype (%)” value [6]?
A: 92% and 87%

Q: What about the “Total Cell Count” value [6] of the same molecule?
A: 153 and 141
